Test results as given in ChEMBL document CHEMBL5724801, “EUbOPEN Chemogenomics Library - Multiplex” (2024).
Several values for one entry are separate records, joined by “and”; a condition that tells them apart may be missing. Equal entries are not always repeated.

Tests used:
Type in all cases: toxicity, cell-based
[1] = system: HEK-293T; test: Multiplex assay against HEK293T; conditions: human
In short: (§1)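 Imaging took place on a CQ1 microscope at 37°C and 5% CO2 once compound had been added to live cells stained at seeding with Hoechst33342, BioTracker Green Microtubule Cytoskeleton Dye, MitoTracker Red and Annexin V Alexa Fluor 680. CellPathfinder machine-learning gating classed cells as Hoechst high-intensity objects or normal cells, classed normal cells as having healthy, pyknosed or fragmented nuclei, and classed pyknosed cells as mitotic or apoptotic. Tubulin, mitochondrial-mass and membrane-permeability phenotypes are per cents of the healthy-nucleus cells.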

[2] = system: Fibroblast; test: Multiplex assay against human fibroblast; in short: as §1
[3] = system: U2OS; test: Multiplex assay against U2OS; conditions: human; in short: as §1
[4] = 12 h, 1 µM, compound concentration 1 uM
[5] = 12 h, 10 µM, compound concentration 10 uM
[6] = 24 h, 1 µM, compound concentration 1 uM
[7] = 24 h, 10 µM, compound concentration 10 uM
[8] = 48 h, 1 µM, compound concentration 1 uM
[9] = 48 h, 10 µM, compound concentration 10 uM

CCCN1CCC[C@@H]2Cc3n[nH]cc3C[C@H]21.Cl [QUINPIROLE HYDROCHLORIDE]
Population Apoptotic (%) [1, 4]: 32% and 63% | Population Fragmented Nuclei (%) [1, 4]: 6% and 4% | Population Healthy Nuclei (%) [1, 4]: 84% and 82% | Population Hoechst High Intensity Objects (%) [1, 4]: 6% and 3% | Population Membrane Permeable-Phenotype (%) [1, 4]: 0% | Population Mitochondria Different-Phenotype (%) [1, 4]: 37% and 67% | Population Mitotic Cells (%) [1, 4]: 67% and 36% | Population Normal (%) [1, 4]: 93% and 96% | Population Pyknosed Nuclei (%) [1, 4]: 9% and 12% | Population Tubulin-Different-Phenotype (%) [1, 4]: 22% and 26% | Total Cell Count [1, 4]: 447 and 294 | Population Apoptotic (%) [1, 5]: 55% and 46% | Population Fragmented Nuclei (%) [1, 5]: 11% and 5% | Population Healthy Nuclei (%) [1, 5]: 72% and 78% | Population Hoechst High Intensity Objects (%) [1, 5]: 9% and 5% | Population Membrane Permeable-Phenotype (%) [1, 5]: 0% | Population Mitochondria Different-Phenotype (%) [1, 5]: 53% and 69% | Population Mitotic Cells (%) [1, 5]: 44% and 53% | Population Normal (%) [1, 5]: 90% and 94% | Population Pyknosed Nuclei (%) [1, 5]: 15% and 16% | Population Tubulin-Different-Phenotype (%) [1, 5]: 40% and 26% | Total Cell Count [1, 5]: 381 and 312 | Population Apoptotic (%) [1, 6]: 30% and 29% | Population Fragmented Nuclei (%) [1, 6]: 12% and 8% | Population Healthy Nuclei (%) [1, 6]: 79% and 81% | Population Hoechst High Intensity Objects (%) [1, 6]: 3% and 2% | Population Membrane Permeable-Phenotype (%) [1, 6]: 0% | Population Mitochondria Different-Phenotype (%) [1, 6]: 17% and 37% | Population Mitotic Cells (%) [1, 6]: 70% | Population Normal (%) [1, 6]: 96% and 97% | Population Pyknosed Nuclei (%) [1, 6]: 8% and 9% | Population Tubulin-Different-Phenotype (%) [1, 6]: 14% and 16% | Total Cell Count [1, 6]: 600 and 390 | Population Apoptotic (%) [1, 7]: 45% and 43% | Population Fragmented Nuclei (%) [1, 7]: 10% and 7% | Population Healthy Nuclei (%) [1, 7]: 77% and 78% | Population Hoechst High Intensity Objects (%) [1, 7]: 4% and 2% | Population Membrane Permeable-Phenotype (%) [1, 7]: 0% | Population Mitochondria Different-Phenotype (%) [1, 7]: 38% and 43% | Population Mitotic Cells (%) [1, 7]: 54% and 56% | Population Normal (%) [1, 7]: 95% and 97% | Population Pyknosed Nuclei (%) [1, 7]: 11% and 13% | Population Tubulin-Different-Phenotype (%) [1, 7]: 27% and 13% | Total Cell Count [1, 7]: 529 and 406 | Population Apoptotic (%) [1, 8]: 21% and 33% | Population Fragmented Nuclei (%) [1, 8]: 16% and 11% | Population Healthy Nuclei (%) [1, 8]: 76% and 84% | Population Hoechst High Intensity Objects (%) [1, 8]: 1% and 2% | Population Membrane Permeable-Phenotype (%) [1, 8]: 1% | Population Mitochondria Different-Phenotype (%) [1, 8]: 9% and 19% | Population Mitotic Cells (%) [1, 8]: 78% and 66% | Population Normal (%) [1, 8]: 98% | Population Pyknosed Nuclei (%) [1, 8]: 6% and 4% | Population Tubulin-Different-Phenotype (%) [1, 8]: 10% and 8% | Total Cell Count [1, 8]: 1105 and 649 | Population Apoptotic (%) [1, 9]: 40% and 33% | Population Fragmented Nuclei (%) [1, 9]: 15% and 13% | Population Healthy Nuclei (%) [1, 9]: 78% and 80% | Population Hoechst High Intensity Objects (%) [1, 9]: 2% and 1% | Population Membrane Permeable-Phenotype (%) [1, 9]: 1% and 0% | Population Mitochondria Different-Phenotype (%) [1, 9]: 23% and 28% | Population Mitotic Cells (%) [1, 9]: 59% and 66% | Population Normal (%) [1, 9]: 97% and 98% | Population Pyknosed Nuclei (%) [1, 9]: 6% | Population Tubulin-Different-Phenotype (%) [1, 9]: 15% and 13% | Total Cell Count [1, 9]: 772 and 654 | Population Apoptotic (%) [2, 4]: 45% and 52% | Population Fragmented Nuclei (%) [2, 4]: 14% and 22% | Population Healthy Nuclei (%) [2, 4]: 65% and 60% | Population Hoechst High Intensity Objects (%) [2, 4]: 2% and 6% | Population Membrane Permeable-Phenotype (%) [2, 4]: 0% and 7% | Population Mitochondria Different-Phenotype (%) [2, 4]: 3% and 6% | Population Mitotic Cells (%) [2, 4]: 54% and 47% | Population Normal (%) [2, 4]: 97% and 93% | Population Pyknosed Nuclei (%) [2, 4]: 20% and 17% | Population Tubulin-Different-Phenotype (%) [2, 4]: 17% and 50% | Total Cell Count [2, 4]: 156 and 139 | Population Apoptotic (%) [2, 5]: 58% and 45% | Population Fragmented Nuclei (%) [2, 5]: 16% and 23% | Population Healthy Nuclei (%) [2, 5]: 68% and 59% | Population Hoechst High Intensity Objects (%) [2, 5]: 4% and 2% | Population Membrane Permeable-Phenotype (%) [2, 5]: 1% and 10% | Population Mitochondria Different-Phenotype (%) [2, 5]: 6% | Population Mitotic Cells (%) [2, 5]: 41% and 54% | Population Normal (%) [2, 5]: 95% and 97% | Population Pyknosed Nuclei (%) [2, 5]: 15% and 17% | Population Tubulin-Different-Phenotype (%) [2, 5]: 33% and 55% | Total Cell Count [2, 5]: 115 and 184 | Population Apoptotic (%) [2, 6]: 52% and 34% | Population Fragmented Nuclei (%) [2, 6]: 21% and 28% | Population Healthy Nuclei (%) [2, 6]: 64% and 53% | Population Hoechst High Intensity Objects (%) [2, 6]: 1% and 2% | Population Membrane Permeable-Phenotype (%) [2, 6]: 0% and 1% | Population Mitochondria Different-Phenotype (%) [2, 6]: 2% and 7% | Population Mitotic Cells (%) [2, 6]: 47% and 65% | Population Normal (%) [2, 6]: 98% | Population Pyknosed Nuclei (%) [2, 6]: 13% and 17% | Total Cell Count [2, 6]: 172 and 150 | Population Apoptotic (%) [2, 7]: 75% and 55% | Population Fragmented Nuclei (%) [2, 7]: 22% and 38% | Population Healthy Nuclei (%) [2, 7]: 67% and 51% | Population Hoechst High Intensity Objects (%) [2, 7]: 2% and 1% | Population Membrane Permeable-Phenotype (%) [2, 7]: 0% and 7% | Population Mitochondria Different-Phenotype (%) [2, 7]: 7% and 3% | Population Mitotic Cells (%) [2, 7]: 25% and 45% | Population Normal (%) [2, 7]: 97% and 98% | Population Pyknosed Nuclei (%) [2, 7]: 10% and 9% | Population Tubulin-Different-Phenotype (%) [2, 7]: 32% and 39% | Total Cell Count [2, 7]: 119 and 209 | Population Apoptotic (%) [2, 8]: 68% and 38% | Population Fragmented Nuclei (%) [2, 8]: 23% and 37% | Population Healthy Nuclei (%) [2, 8]: 62% and 53% | Population Hoechst High Intensity Objects (%) [2, 8]: 3% and 1% | Population Membrane Permeable-Phenotype (%) [2, 8]: 0% and 8% | Population Mitochondria Different-Phenotype (%) [2, 8]: 3% and 4% | Population Mitotic Cells (%) [2, 8]: 32% and 61% | Population Normal (%) [2, 8]: 96% and 98% | Population Pyknosed Nuclei (%) [2, 8]: 14% and 8% | Population Tubulin-Different-Phenotype (%) [2, 8]: 21% and 42% | Total Cell Count [2, 8]: 175 and 157 | Population Apoptotic (%) [2, 9]: 53% and 46% | Population Fragmented Nuclei (%) [2, 9]: 23% and 43% | Population Healthy Nuclei (%) [2, 9]: 65% and 48% | Population Hoechst High Intensity Objects (%) [2, 9]: 1% and 3% | Population Membrane Permeable-Phenotype (%) [2, 9]: 2% | Population Mitochondria Different-Phenotype (%) [2, 9]: 6% and 4% | Population Mitotic Cells (%) [2, 9]: 46% and 53% | Population Normal (%) [2, 9]: 98% and 96% | Population Pyknosed Nuclei (%) [2, 9]: 11% and 8% | Population Tubulin-Different-Phenotype (%) [2, 9]: 31% and 48% | Total Cell Count [2, 9]: 119 and 192 | Population Apoptotic (%) [3, 4]: 71% and 61% | Population Fragmented Nuclei (%) [3, 4]: 31% and 21% | Population Healthy Nuclei (%) [3, 4]: 60% and 67% | Population Hoechst High Intensity Objects (%) [3, 4]: 2% and 0% | Population Membrane Permeable-Phenotype (%) [3, 4]: 7% and 2% | Population Mitochondria Different-Phenotype (%) [3, 4]: 1% | Population Mitotic Cells (%) [3, 4]: 28% and 38% | Population Normal (%) [3, 4]: 97% and 100% | Population Pyknosed Nuclei (%) [3, 4]: 8% and 11% | Population Tubulin-Different-Phenotype (%) [3, 4]: 3% and 2% | Total Cell Count [3, 4]: 265 and 118 | Population Apoptotic (%) [3, 5]: 58% and 100% | Population Fragmented Nuclei (%) [3, 5]: 19% and 9% | Population Healthy Nuclei (%) [3, 5]: 72% and 85% | Population Hoechst High Intensity Objects (%) [3, 5]: 1% and 2% | Population Membrane Permeable-Phenotype (%) [3, 5]: 2% and 6% | Population Mitochondria Different-Phenotype (%) [3, 5]: 0% and 5% | Population Normal (%) [3, 5]: 98% and 97% | Population Pyknosed Nuclei (%) [3, 5]: 7% and 4% | Population Tubulin-Different-Phenotype (%) [3, 5]: 1% and 2% | Total Cell Count [3, 5]: 228 and 126 | Population Apoptotic (%) [3, 6]: 68% and 77% | Population Fragmented Nuclei (%) [3, 6]: 27% and 18% | Population Healthy Nuclei (%) [3, 6]: 64% and 68% | Population Hoechst High Intensity Objects (%) [3, 6]: 1% and 0% | Population Membrane Permeable-Phenotype (%) [3, 6]: 4% | Population Mitochondria Different-Phenotype (%) [3, 6]: 3% and 4% | Population Mitotic Cells (%) [3, 6]: 31% and 22% | Population Normal (%) [3, 6]: 98% and 100% | Population Pyknosed Nuclei (%) [3, 6]: 7% and 13% | Population Tubulin-Different-Phenotype (%) [3, 6]: 3% and 4% | Total Cell Count [3, 6]: 299 and 138 | Population Apoptotic (%) [3, 7]: 88% and 92% | Population Fragmented Nuclei (%) [3, 7]: 13% and 9% | Population Healthy Nuclei (%) [3, 7]: 80% and 82% | Population Hoechst High Intensity Objects (%) [3, 7]: 2% and 0% | Population Membrane Permeable-Phenotype (%) [3, 7]: 2% and 0% | Population Mitochondria Different-Phenotype (%) [3, 7]: 0% and 1% | Population Mitotic Cells (%) [3, 7]: 11% and 7% | Population Normal (%) [3, 7]: 97% and 99% | Population Pyknosed Nuclei (%) [3, 7]: 6% and 8% | Population Tubulin-Different-Phenotype (%) [3, 7]: 1% and 0% | Total Cell Count [3, 7]: 281 and 163 | Population Apoptotic (%) [3, 8]: 75% and 78% | Population Fragmented Nuclei (%) [3, 8]: 19% and 17% | Population Healthy Nuclei (%) [3, 8]: 74% and 69% | Population Hoechst High Intensity Objects (%) [3, 8]: 1% and 3% | Population Membrane Permeable-Phenotype (%) [3, 8]: 4% | Population Mitochondria Different-Phenotype (%) [3, 8]: 1% and 5% | Population Mitotic Cells (%) [3, 8]: 25% and 21% | Population Normal (%) [3, 8]: 98% and 96% | Population Pyknosed Nuclei (%) [3, 8]: 6% and 13% | Population Tubulin-Different-Phenotype (%) [3, 8]: 2% | Total Cell Count [3, 8]: 425 and 180 | Population Apoptotic (%) [3, 9]: 86% and 91% | Population Fragmented Nuclei (%) [3, 9]: 11% and 12% | Population Healthy Nuclei (%) [3, 9]: 78% | Population Hoechst High Intensity Objects (%) [3, 9]: 3% and 1% | Population Membrane Permeable-Phenotype (%) [3, 9]: 4% and 6% | Population Mitochondria Different-Phenotype (%) [3, 9]: 1% and 4% | Population Mitotic Cells (%) [3, 9]: 13% and 8% | Population Normal (%) [3, 9]: 96% and 98% | Population Pyknosed Nuclei (%) [3, 9]: 9% | Population Tubulin-Different-Phenotype (%) [3, 9]: 3% and 2% | Total Cell Count [3, 9]: 386 and 251
